Source: ChEMBL document CHEMBL5120825, “The azulene scaffold from a medicinal chemist's perspective: Physicochemical and in vitro parameters relevant for drug discovery” (Eur J Med Chem, 2022)
Values after ≈ are worked out from the molar mass of the structure shown.

Legend:
[1] = Photostability of the compound assessed as compound degradation administered as solid irradiated with sun light and measured after 7 days by HPLC analysis
[2] = Photostability of the compound at pH 7.2 assessed as compound degradation administered as solution irradiated with sun light and measured after 7 days by HPLC analysis; assay type: physicochemical; details: time 7 day, read-out: Drug degradation
Summary of the method: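 Compound in solution was kept for 7 days under "mild" light-stress conditions, with no pH adjustment. The pH listed for each compound is the solution's own intrinsic pH. Result is % degradation of parent.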

Cytochrome P450 2C9 = Cytochrome P450 2C9 (Homo sapiens, UniProt P11712); experiment: Inhibition of CYP2C9 in human liver microsomes using diclofenac as substrate preincubated with compound followed by NADPH addition by LC-MS/MS analysis; assay type: ADME, Microsome
Cytochrome P450 2C8 = target: T1, Cytochrome P450 2C8 (Homo sapiens, UniProt P10632); experiment: Inhibition of CYP2C8 in human liver microsomes using amodiaquine as substrate preincubated with compound followed by NADPH addition by LC-MS/MS analysis; assay type: ADME, Microsome
T1 sequence (P10632 whole entry): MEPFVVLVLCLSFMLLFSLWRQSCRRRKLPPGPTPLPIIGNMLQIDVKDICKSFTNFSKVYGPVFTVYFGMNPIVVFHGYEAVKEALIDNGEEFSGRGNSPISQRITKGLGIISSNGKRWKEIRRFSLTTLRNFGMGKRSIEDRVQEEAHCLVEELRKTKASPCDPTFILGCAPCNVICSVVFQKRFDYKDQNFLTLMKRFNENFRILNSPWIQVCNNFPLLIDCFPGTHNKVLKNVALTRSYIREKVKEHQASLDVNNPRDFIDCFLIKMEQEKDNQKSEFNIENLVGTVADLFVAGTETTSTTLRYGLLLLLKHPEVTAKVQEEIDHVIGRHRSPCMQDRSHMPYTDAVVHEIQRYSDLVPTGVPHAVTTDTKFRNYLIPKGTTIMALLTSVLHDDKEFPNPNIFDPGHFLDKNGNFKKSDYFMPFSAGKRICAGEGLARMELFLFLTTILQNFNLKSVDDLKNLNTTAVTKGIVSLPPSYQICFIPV

Cytochrome P450 2D6 = Cytochrome P450 2D6 (Homo sapiens, UniProt P10635); experiment: Inhibition of CYP2D6 in human liver microsomes using dextromethorphan as substrate preincubated with compound followed by NADPH addition by LC-MS/MS analysis; assay type: ADME, Microsome
Cytochrome P450 2C19 = Cytochrome P450 2C19 (Homo sapiens, UniProt P33261); experiment: Inhibition of CYP2C19 in human liver microsomes using mephenytoin as substrate preincubated with compound followed by NADPH addition by LC-MS/MS analysis; assay type: ADME, Microsome
Cytochrome P450 3A4 = Cytochrome P450 3A4 (Homo sapiens, UniProt P08684); experiment: Inhibition of CYP3A4 in human liver microsomes using midazolam as substrate preincubated with compound followed by NADPH addition by LC-MS/MS analysis; assay type: ADME, Microsome
[3] = Lipophilicity, logP of the compound; assay type: physicochemical; details: octanol/water; read-out: logP
[4] = Permeability of the compound at pH 7.4 by PAMPA assay; assay type: ADME; details: read-out: permeability
[5] = Aqueous solubility of the compound at pH 2.2 incubated for 24 hrs under shaking condition by LC-UV analysis; assay type: physicochemical; details: aqueous medium
Summary of the method: (§1)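 The highest concentration tested was 250 μM, so results are capped at that level. Values are reported in µg/ml.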

[6] = Aqueous solubility of the compound at pH 4.5 incubated for 24 hrs under shaking condition by LC-UV analysis; assay type: physicochemical; details: aqueous medium; summary of the method: as §1
[7] = Aqueous solubility of the compound at pH 6.8 incubated for 24 hrs under shaking condition by LC-UV analysis; assay type: physicochemical; details: aqueous medium; summary of the method: as §1
[8] = Metabolic stability in human liver microsomes assessed as hepatic blood flow at 1 uM preincubated with compound followed by NADPH addition by LC-MS/MS analysis; assay type: ADME, Microsome; details: read-out: QH
[9] = Octanol-water partition coefficient, logD of the compound at pH 2 by HPLC analysis; assay type: physicochemical; details: read-out: logD
[10] = Octanol-water partition coefficient, logD of the compound at pH 11 by HPLC analysis; assay type: physicochemical; details: read-out: logD

Chain of Cytochrome P450 2D6 (P10635 whole entry): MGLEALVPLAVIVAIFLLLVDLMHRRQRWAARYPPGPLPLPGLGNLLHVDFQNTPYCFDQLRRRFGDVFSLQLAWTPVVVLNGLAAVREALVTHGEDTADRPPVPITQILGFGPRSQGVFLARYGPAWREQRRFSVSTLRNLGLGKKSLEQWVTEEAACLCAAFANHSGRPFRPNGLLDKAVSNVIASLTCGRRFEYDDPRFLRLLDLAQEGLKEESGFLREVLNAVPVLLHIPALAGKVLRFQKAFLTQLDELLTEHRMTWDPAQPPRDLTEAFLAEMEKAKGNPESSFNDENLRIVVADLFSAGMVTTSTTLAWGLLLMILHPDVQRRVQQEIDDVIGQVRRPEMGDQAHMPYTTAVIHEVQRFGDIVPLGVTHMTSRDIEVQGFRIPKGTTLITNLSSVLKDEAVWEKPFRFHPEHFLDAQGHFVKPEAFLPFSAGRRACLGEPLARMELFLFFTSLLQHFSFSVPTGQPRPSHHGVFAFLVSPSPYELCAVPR
Chain of Cytochrome P450 2C9 (P11712 whole entry): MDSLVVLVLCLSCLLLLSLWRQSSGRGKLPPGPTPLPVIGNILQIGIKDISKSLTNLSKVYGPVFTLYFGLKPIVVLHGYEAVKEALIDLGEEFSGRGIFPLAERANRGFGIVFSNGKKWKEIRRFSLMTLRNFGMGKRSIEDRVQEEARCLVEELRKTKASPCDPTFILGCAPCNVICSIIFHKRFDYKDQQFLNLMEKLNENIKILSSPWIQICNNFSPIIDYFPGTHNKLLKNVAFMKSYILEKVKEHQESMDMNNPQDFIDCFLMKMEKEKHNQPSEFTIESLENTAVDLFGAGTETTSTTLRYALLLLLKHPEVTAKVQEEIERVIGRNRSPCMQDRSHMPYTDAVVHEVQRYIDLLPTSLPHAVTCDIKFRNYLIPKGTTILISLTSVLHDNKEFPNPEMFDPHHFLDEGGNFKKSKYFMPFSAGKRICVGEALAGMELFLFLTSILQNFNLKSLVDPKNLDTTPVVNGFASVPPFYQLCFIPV
Chain of Cytochrome P450 2C19 (P33261 whole entry): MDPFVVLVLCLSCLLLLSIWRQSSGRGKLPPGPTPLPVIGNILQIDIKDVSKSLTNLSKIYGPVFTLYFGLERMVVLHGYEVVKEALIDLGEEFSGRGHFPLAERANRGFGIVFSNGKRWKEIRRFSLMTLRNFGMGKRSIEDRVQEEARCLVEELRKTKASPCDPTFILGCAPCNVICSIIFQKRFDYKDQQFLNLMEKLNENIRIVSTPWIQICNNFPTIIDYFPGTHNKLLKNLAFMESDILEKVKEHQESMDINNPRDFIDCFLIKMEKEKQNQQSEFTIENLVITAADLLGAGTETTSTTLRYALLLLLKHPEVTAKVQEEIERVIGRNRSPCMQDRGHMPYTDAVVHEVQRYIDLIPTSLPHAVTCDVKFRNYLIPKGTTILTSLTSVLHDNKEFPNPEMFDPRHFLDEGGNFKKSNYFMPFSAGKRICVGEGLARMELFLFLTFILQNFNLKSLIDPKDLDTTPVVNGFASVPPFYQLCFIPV
Chain of Cytochrome P450 3A4 (P08684 whole entry): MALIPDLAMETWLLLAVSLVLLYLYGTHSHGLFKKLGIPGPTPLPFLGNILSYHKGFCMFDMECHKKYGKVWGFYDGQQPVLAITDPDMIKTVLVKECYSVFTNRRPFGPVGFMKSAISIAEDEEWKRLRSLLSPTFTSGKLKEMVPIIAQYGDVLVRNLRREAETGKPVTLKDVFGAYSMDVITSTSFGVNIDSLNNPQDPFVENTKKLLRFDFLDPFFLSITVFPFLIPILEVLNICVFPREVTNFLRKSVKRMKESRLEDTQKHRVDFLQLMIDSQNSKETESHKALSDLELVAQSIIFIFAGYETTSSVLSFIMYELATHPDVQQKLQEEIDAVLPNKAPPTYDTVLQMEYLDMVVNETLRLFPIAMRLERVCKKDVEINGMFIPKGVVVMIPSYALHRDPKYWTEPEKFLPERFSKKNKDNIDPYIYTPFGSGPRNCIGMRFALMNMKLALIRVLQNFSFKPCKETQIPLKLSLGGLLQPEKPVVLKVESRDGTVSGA

- degraded at 168 h [1]: < 0.5%
- degraded at 168 h [2]: < 0.5%
- IC50 (Cytochrome P450 2C9): 39 µM
- IC50 (Cytochrome P450 2C8): > 50 µM
- IC50 (Cytochrome P450 2D6): > 50 µM
- IC50 (Cytochrome P450 2C19): > 50 µM
- IC50 (Cytochrome P450 3A4): > 50 µM
- logP [3]: 3
- Papp [4]: 8.4 ×10⁻⁶ cm/s
- solubility thermodynamic at 24 h [5]: > 90 µg/mL
- solubility thermodynamic at 24 h [6]: 67 µg/mL (≈ 187 µM)
- solubility thermodynamic at 24 h [7]: > 73 µg/mL
- hepatic extraction ratio at 1 µM [8]: 0.48
- logD [9]: 1.2
- logD [10]: 1.2
Compound: CN1CCN(C(=O)c2ccc3ccc(C(=O)c4ccccc4)c-3cc2)CC1
